Reference: ChEMBL document CHEMBL4118106 (J Med Chem, 2018)
Where a SMILES comes first, the peptide text is derived from it. Bridges are numbered along the chain shown (N, C = ends). [ ]: non-standard residue; d: D form. R5 = C=CCCC[C@@](C)(N)C(=O)O; S5 = C=CCCC[C@](C)(N)C(=O)O

Test: Inhibition of EGFP-fused MERS-CoV spike protein mediated cell-cell fusion between viral protein expressing human 293T cells and human HuH7 target cells after 4 hrs by inverted fluorescence microscopic analysis
Parameters: species or system Middle East respiratory syndrome-related coronavirus
How it was run: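 Huh-7 target cells expressing DPP4 were seeded at 5 × 10^4/well and kept at 37 °C for 5 h. Inhibitors were added, then 293T effector cells co-expressing S protein and EGFP (1 × 10^4/well); 293T/EGFP-only cells served as negative control. After 4 h coculture at 37 °C, fused and unfused cells were counted by fluorescence microscopy.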

SMILES	EC50 [µM]
CSCC[C@H](NC(=O)[C@H](CCC(=O)O)NC(=O)[C@H](Cc1ccc(O)cc1)NC(=O)[C@@H](NC(=O)[C@H](CC(C)C)NC(=O)[C@H](CC(=O)O)NC(=O)[C@H](CC(C)C)NC(C)=O)[C@@H](C)O)C(=O)N[C@@H](CC(C)C)C(=O)N[C@@H](CO)C(=O)N[C@@H](CC(C)C)C(=O)N[C@@H](CCC(N)=O)C(=O)N[C@]1(C)CCC/C=C\CCC[C@](C)(C(=O)N[C@@H](CC(C)C)C(=O)N[C@@H](CC(N)=O)C(=O)N[C@@H](CCC(=O)O)C(=O)N[C@@H](CO)C(=O)N[C@@H](Cc2ccc(O)cc2)C(N)=O)NC(=O)[C@H](CCCCN)NC(=O)[C@H](C(C)C)NC(=O)[C@H](C(C)C)NC1=O (Ac-LDLTYEMLSLQ[R5]VVK[R5]LNESY-NH2; staple (Z) 12-16)	16.3
CSCC[C@H](NC(=O)[C@]1(C)CCC/C=C\CCC[C@](C)(NC(=O)[C@H](CC(C)C)NC(C)=O)C(=O)N[C@@H](CC(C)C)C(=O)N[C@@H]([C@@H](C)O)C(=O)N[C@@H](Cc2ccc(O)cc2)C(=O)N1)C(=O)N[C@@H](CC(C)C)C(=O)N[C@@H](CO)C(=O)N[C@@H](CC(C)C)C(=O)N[C@@H](CCC(N)=O)C(=O)N[C@@H](CCC(N)=O)C(=O)N[C@H](C(=O)N[C@H](C(=O)N[C@@H](CCCCN)C(=O)N[C@@H](C)C(=O)N[C@@H](CC(C)C)C(=O)N[C@@H](CC(N)=O)C(=O)N[C@@H](CCC(=O)O)C(=O)N[C@@H](CO)C(=O)N[C@@H](Cc1ccc(O)cc1)C(N)=O)C(C)C)C(C)C	3.9
C=CCCC[C@](C)(NC(=O)[C@H](CCCCN)NC(=O)[C@@H](NC(=O)[C@@H](NC(=O)[C@](C)(CCCC=C)NC(=O)[C@H](CCC(N)=O)NC(=O)[C@H](CC(C)C)NC(=O)[C@H](CO)NC(=O)[C@H](CC(C)C)NC(=O)[C@H](CCSC)NC(=O)[C@H](CCC(=O)O)NC(=O)[C@H](Cc1ccc(O)cc1)NC(=O)[C@@H](NC(=O)[C@H](CC(C)C)NC(=O)[C@H](CC(=O)O)NC(=O)[C@H](CC(C)C)NC(C)=O)[C@@H](C)O)C(C)C)C(C)C)C(=O)N[C@@H](CC(C)C)C(=O)N[C@@H](CC(N)=O)C(=O)N[C@@H](CCC(=O)O)C(=O)N[C@@H](CO)C(=O)N[C@@H](Cc1ccc(O)cc1)C(N)=O (Ac-LDLTYEMLSLQ[S5]VVK[S5]LNESY-NH2)	20.6
C=CCCC[C@](C)(NC(=O)[C@H](CCC(=O)O)NC(=O)[C@H](CC(N)=O)NC(=O)[C@H](CC(C)C)NC(=O)[C@](C)(CCCC=C)NC(=O)[C@H](CCCCN)NC(=O)[C@@H](NC(=O)[C@@H](NC(=O)[C@H](CCC(N)=O)NC(=O)[C@H](CCC(N)=O)NC(=O)[C@H](CC(C)C)NC(=O)[C@H](CO)NC(=O)[C@H](CC(C)C)NC(=O)[C@H](CCSC)NC(=O)[C@H](CCC(=O)O)NC(=O)[C@H](Cc1ccc(O)cc1)NC(=O)[C@@H](NC(=O)[C@H](CC(C)C)NC(=O)[C@H](CC(=O)O)NC(=O)[C@H](CC(C)C)NC(C)=O)[C@@H](C)O)C(C)C)C(C)C)C(=O)N[C@@H](Cc1ccc(O)cc1)C(N)=O	3.55
C=CCCC[C@](C)(NC(=O)[C@H](CCSC)NC(=O)[C@H](CCC(=O)O)NC(=O)[C@H](Cc1ccc(O)cc1)NC(=O)[C@@H](NC(=O)[C@H](CC(C)C)NC(=O)[C@H](CC(=O)O)NC(=O)[C@H](CC(C)C)NC(C)=O)[C@@H](C)O)C(=O)N[C@@H](CO)C(=O)N[C@@H](CC(C)C)C(=O)N[C@@H](CCC(N)=O)C(=O)N[C@@](C)(CCCC=C)C(=O)N[C@H](C(=O)N[C@H](C(=O)N[C@@H](CCCCN)C(=O)N[C@@H](C)C(=O)N[C@@H](CC(C)C)C(=O)N[C@@H](CC(N)=O)C(=O)N[C@@H](CCC(=O)O)C(=O)N[C@@H](CO)C(=O)N[C@@H](Cc1ccc(O)cc1)C(N)=O)C(C)C)C(C)C (Ac-LDLTYEM[S5]SLQ[S5]VVKALNESY-NH2)	4.49
